Results: ChEMBL document CHEMBL2176901, “Pyrrolo[3,4-h]quinolinones a new class of photochemotherapeutic agents” (Bioorg Med Chem, 2011)
The source made the active and inactive calls. The rule behind the calls is not given here.

Key:
[1] = system: Nucleic Acid; experiment: Binding affinity to salmon testes DNA at drug/DNA ratio of 0.01 by linear dichroism analysis; assay type: nucleic-acid assay; conditions: Salmonidae
Outline: (§1)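 Flow linear dichroism in 10 mM phosphate buffer pH 7.2. Samples oriented in a rotating cylindrical cuvette (0.14 cm path, 800 rpm) at several drug/DNA ratios.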

[2] = system: MCF7; experiment: Phototoxicity in 2.5 J/cm'2 UV-A irradiated human MCF7 cells assessed as cell viability after 72 hrs by MTT assay in presence of radical scavenger mannitol; assay type: functional, cell-based
Outline: (§2)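 MCF-7 cells given compound plus scavenger in HBSS, 30 min at 37 °C, then UV-A (2.5 J/cm², 365 nm lamp). Medium replaced; viability by MTT after 72 h. Means ± SEM of at least three independent experiments.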

[3] = system: Nucleic Acid; experiment: Induction of photo-induced supercoiled Escherichia coli pBR322 DNA at drug:DNA ratio of 1:3 by agarose gel electrophoresis in presence of glutathione; assay type: nucleic-acid assay
Outline: (§3)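 Supercoiled pBR322 (100 ng) in 10 mM phosphate buffer pH 7.2 irradiated with UV-A (3.75 J/cm²) at [DNA]/[drug] 1/3, with additives, under nitrogen or in deuterated buffer as stated. Aliquots then incubated at 37 °C with Fpg or Endo III. Run on 1% agarose in TAE, 80 V for 2 h, stained with ethidium bromide; Form I/II fractions from band densitometry.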

[4] = Drug uptake in endoplasmic reticulum of human NCTC-2544 cells at 10 uM after 2 hrs by fluorescence microphotography; assay type: ADME, cell-based; conditions: nctc-2544, 2 h
Outline: (§4)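 NCTC-2544 cells attached in Petri dishes, given compound at 10 μM for 2 h, washed with HBSS. Then 30 min with Rhodamine 123 (mitochondria), LysoTracker RED, CellMask Orange (plasma membrane) or ER-Tracker. Blue compound fluorescence overlaid on probe images by video-confocal microscopy.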

[5] = system: Jurkat; experiment: Induction of apoptosis in UV-A irradiated human Jurkat cells assessed as increase in number of damaged lysosomes at 5 to 10 uM by acridine orange-based flow cytometry; assay type: functional, cell-based
Outline: (§5)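 Lysosomal stability in Jurkat cells 6, 12 and 24 h after UV-A (2.5 J/cm²) with compound. Cells resuspended in RPMI-1640 with 1 µM acridine orange; flow cytometry, excitation 488 nm, emission in FL3. Mean ± SEM of three experiments.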

[6] = system: MCF7; experiment: Phototoxicity in 2.5 J/cm'2 UV-A irradiated human MCF7 cells assessed as cell viability after 72 hrs by MTT assay in presence of radical scavenger NaN3; assay type: functional, cell-based; outline: as §2
[7] = system: Nucleic Acid; experiment: Induction of photo-induced supercoiled Escherichia coli pBR322 DNA damage assessed as single strand break at drug:DNA ratio of 1:3 by agarose gel electrophoresis in presence of D2O buffer; assay type: nucleic-acid assay; outline: as §3
[8] = system: Jurkat; experiment: Induction of apoptosis in 3.75 J/cm'2 UV-A irradiated human Jurkat cells assessed as late apoptotic cells at 5 uM after 24 hrs by Annexin-V-FITC and propidium iodide based flow cytometry (reference value: 2.9 %); assay type: functional
[9] = Drug uptake in lysosome of human NCTC-2544 cells at 10 uM after 2 hrs by fluorescence microphotography; assay type: ADME, cell-based; conditions: nctc-2544, 2 h; outline: as §4
[10] = system: Jurkat; experiment: Phototoxicity in 2.5 J/cm'2 UV-A irradiated human Jurkat cells after 72 hrs by MTT assay; assay type: functional, cell-based; conditions: light or radiation study
Outline: (§6)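 HL-60 and Jurkat (8×10³/well, RPMI-1640) and MCF-7, LoVo, NCTC-2544 (5×10³/well; DMEM or Ham's F12) preincubated 18 h at 37 °C, 5% CO₂. Compound in DMSO diluted in HBSS pH 7.2, 30 min at 37 °C, then UV-A at 2.5 or 3.75 J/cm². Medium replaced, 72 h incubation, MTT read-out. IC50 as mean ± SEM of three experiments.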

[11] = system: Nucleic Acid; experiment: Binding affinity to salmon testes DNA at drug/DNA ratio of 0.02 by linear dichroism analysis; assay type: nucleic-acid assay; conditions: Salmonidae; outline: as §1
[12] = system: LoVo; experiment: Phototoxicity in 2.5 J/cm'2 UV-A irradiated human LoVo cells after 72 hrs by MTT assay; assay type: functional, cell-based; conditions: light or radiation study; outline: as §6
[13] = system: Nucleic Acid; experiment: Induction of photo-induced supercoiled Escherichia coli pBR322 DNA damage at drug:DNA ratio of 1:3 by agarose gel electrophoresis in presence of mannitol; assay type: nucleic-acid assay; outline: as §3
[14] = system: Jurkat; experiment: Induction of apoptosis in 3.75 J/cm'2 UV-A irradiated human Jurkat cells assessed as viable cells at 5 uM after 24 hrs by Annexin-V-FITC and propidium iodide based flow cytometry (reference value: 91 %); assay type: functional; conditions: light or radiation study, read-out: Activity
[15] = system: Jurkat; experiment: Induction of apoptosis in UV-A irradiated human Jurkat cells assessed as increase in number of damaged lysosomes after 6 to 24 hrs by acridine orange- based flow cytometry; assay type: functional, cell-based; outline: as §5
[16] = system: HL-60; experiment: Phototoxicity in 3.75 J/cm'2 UV-A irradiated human HL60 cells after 72 hrs by MTT assay; assay type: functional, cell-based; conditions: HL-60, light or radiation study; outline: as §6
[17] = system: Jurkat; experiment: Cell cycle arrest in UV-A irradiated human Jurkat cells assessed as accumulation at G1 phase at 5 uM after 24 hrs by propidium iodide based flow cytometry (reference value: 64.4 %); assay type: functional
Outline: (§7)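 Exponentially growing Jurkat cells (5×10^5) irradiated with UV-A (365 nm lamp, 2.5 J/cm²) in presence of compound. After 24 h: fixed in ice-cold 70% ethanol, lysed with RNAse A, stained with PI (10 µg/ml), analysed by flow cytometry. Phases calculated on living cells; subG1 is hypodiploid DNA peak.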

[18] = system: Jurkat; experiment: Induction of lipid peroxidation in 3.75 J/cm'2 UV-A irradiated human Jurkat cells assessed as increase in TBARS formation after 24 hrs by thiobarbituric acid assay; assay type: functional, cell-based
Outline: (§8)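 Lipid peroxidation measured as MDA–thiobarbituric acid adducts, with BHT added to samples; calibrated to a 1,1,3,3-tetraethoxypropane standard curve; protein by Peterson method.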

[19] = system: Jurkat; experiment: Induction of apoptosis in 3.75 J/cm'2 UV-A irradiated human Jurkat cells assessed as early apoptotic cells at 10 uM after 24 hrs by Annexin-V-FITC and propidium iodide based flow cytometry (reference value: 1.9 %); assay type: functional
[20] = system: Nucleic Acid; experiment: Induction of photo-induced supercoiled Escherichia coli pBR322 DNA damage at drug:DNA ratio of 1:3 by agarose gel electrophoresis in presence of DABCO; assay type: nucleic-acid assay; outline: as §3
[21] = system: Jurkat; experiment: Cell cycle arrest in UV-A irradiated human Jurkat cells assessed as accumulation at G1 phase at 10 uM after 24 hrs by propidium iodide based flow cytometry (reference value: 64.4 %); assay type: functional; outline: as §7
[22] = system: Jurkat; experiment: Cell cycle arrest in UV-A irradiated human Jurkat cells assessed as accumulation at S phase at 10 uM after 24 hrs by propidium iodide based flow cytometry (reference value: 25.3 %); assay type: functional; outline: as §7
[23] = system: Jurkat; experiment: Cell cycle arrest in UV-A irradiated human Jurkat cells assessed as accumulation at Sub G1 phase at 10 uM after 24 hrs by propidium iodide based flow cytometry (reference value: 0.1 %); assay type: functional; outline: as §7
[24] = Drug uptake in mitochondria of human NCTC-2544 cells at 10 uM after 2 hrs by fluorescence microphotography; assay type: ADME; conditions: nctc-2544, 2 h; outline: as §4
[25] = system: MCF7; experiment: Phototoxicity in 2.5 J/cm'2 UV-A irradiated human MCF7 cells assessed as cell viability after 72 hrs by MTT assay in presence of radical scavenger DABCO; assay type: functional, cell-based; outline: as §2
[26] = system: Jurkat; experiment: Induction of lipid peroxidation in 2.5 J/cm'2 UV-A irradiated human Jurkat cells assessed as increase in TBARS formation after 24 hrs by thiobarbituric acid assay; assay type: functional, cell-based; outline: as §8

Activity [1]: inactive | Activity [3]: inactive | Drug uptake [4]: Active | Drug uptake [9]: Active | Activity [11]: inactive | Drug uptake [24]: Active
Structure (SMILES): CCOC(=O)c1c2c(c(C)n1C)-c1c(cc(S(=O)(=O)c3ccccc3)c(=O)n1C)CC2
Activity [2]: inactive | Activity [5]: Active | Activity [6]: inactive | Activity [7]: Active | Activity [8]: 11% | IC50 [10]: 1200 nM | IC50 [12]: 700 nM | Activity [13]: inactive | viability at 5 µM [14]: 70.1% | Activity [15]: Active | IC50 [16]: 900 nM | Activity [17]: 48.9% | Activity [18]: Dose-dependent effect | Activity [19]: 23.9% | Activity [20]: inactive | Activity [21]: 39.1% | Activity [22]: 55.6% | Activity [23]: 43% | Activity [25]: inactive | Activity [26]: Dose-dependent effect
